Measurements published in publication PMC7051832 (ACS chemical biology, 2019).

What was measured:
[1] = target: E. coli dihydrofolate reductase (ecDHFR) (Escherichia coli, UniProt P0ABQ4); test: NMR 15N-HSQC titration of model fragments binding to ecDHFR
How it was run: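 15N-ecDHFR at 100 μM, in bulk buffer (20 mM Tris pH 8.5, 100 mM NaCl, 10 mM DTT, 0.02% azide) or in reverse micelles (52.5 mM 10MAG, 18 mM LDAO, 4.5 mM DTAB, hexanol, pentane; W0 15; 5 mM in water core). Titrated with fragment. 15N-HSQC at 25 °C, 1024 × 64 complex points, 32 scans. Chemical shift perturbations fitted for Kd; error from fitting.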

[2] = target: interleukin-1β (IL-1β) (Homo sapiens, UniProt P01584); test: Reverse micelle; format: binding; settings: RM encapsulated IL-1β
Chain of interleukin-1β (IL-1β) (P01584 117-269): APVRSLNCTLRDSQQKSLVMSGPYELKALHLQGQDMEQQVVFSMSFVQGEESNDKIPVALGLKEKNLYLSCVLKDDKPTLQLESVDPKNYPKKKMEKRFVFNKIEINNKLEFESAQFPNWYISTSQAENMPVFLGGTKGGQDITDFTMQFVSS

Chain of E. coli dihydrofolate reductase (ecDHFR) (P0ABQ4 whole entry, the tested form may be a part): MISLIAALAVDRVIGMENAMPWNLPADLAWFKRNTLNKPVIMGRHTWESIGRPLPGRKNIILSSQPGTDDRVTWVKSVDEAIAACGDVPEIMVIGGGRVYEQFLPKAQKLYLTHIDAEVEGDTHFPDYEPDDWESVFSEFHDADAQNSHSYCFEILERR

SMILES | Kd ([1]; binding to ecDHFR, natural cofactor, NMR titration) | degree of saturation of the protein ([1]; same absolute amounts of protein and ligand, both bulk and RM samples) | binding sites on the protein surface [2]
NC(=O)c1ccc[n+]([C@@H]2O[C@H](COP(=O)([O-])OP(=O)(O)OC[C@H]3O[C@@H](n4cnc5c(N)ncnc54)[C@H](OP(=O)(O)O)[C@@H]3O)[C@@H](O)[C@H]2O)c1 [NADP^+] | 9 ± 2 µM | saturated the enzyme in both bulk and RM samples | –
OCc1ccc2nccn2c1 [imidazo[1,2-a]pyridine-6-ylmethanol] | – | – | bound to multiple sites on the protein surface
